According to ChEMBL document CHEMBL1124097, “9-(2-Fluorobenzyl)-6-(alkylamino)-9H-purines. A new class of anticonvulsant agents” (1988):

How the values were obtained:
Type in all cases: functional
Rattus norvegicus [1] = assay: Anticonvulsant activity against maximal electroshock-induced seizures in rats after ip administration at 25 mg/kg (compared to standard); conditions: route intraperitoneal
Rattus norvegicus [2] = assay: Anticonvulsant activity against maximal electroshock-induced seizures in rats after intraperitoneal administration.; conditions: ip
Method in brief: (§1)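 Male Sprague-Dawley rats were protected against maximal electroshock-induced seizures. The ED50 is the dose that protects 50% of animals from the hind-limb extensor component, calculated by the method of Miller. For ED50s given with standard error, at least 12 animals per dose level and four doses per compound were used. Otherwise, three doses with six animals per point were used.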

Rattus norvegicus [3] = assay: Anticonvulsant activity against maximal electroshock-induced seizures in rats after oral administration; method in brief: as §1

With `CNc1ncnc2c1ncn2Cc1cccc(OCc2ccccc2)c1` the inhibition in vivo at 25 mg/kg (Rattus norvegicus [1]) was 17%.
Compound `Fc1ccccc1Cn1cnc2c(NC3CCC3)ncnc21` has an ED50 (Rattus norvegicus [2]) of 33 mg/kg.
For `CNc1ncnc2c1ncn2Cc1c(F)cccc1F`, the ED50 (Rattus norvegicus [3]) was 2.7 mg/kg.
In the case of `CNc1ncnc2c1ncn2Cc1ccc(N)cc1`, the ED50 (Rattus norvegicus [2]) is reported as 25 mg/kg.
`CC(C)(C)Nc1ncnc2c1ncn2Cc1ccccc1F` gave an ED50 (Rattus norvegicus [2]) of over 50 mg/kg.
`CNc1ncnc2c1ncn2Cc1ccccc1C(F)(F)F` gave an ED50 (Rattus norvegicus [2]) of 20 mg/kg.
Work on `CNc1ncnc2c1ncn2Cc1c(F)cccc1Cl` yielded an ED50 (Rattus norvegicus [2]) of 12.5 mg/kg.
`CN(C)c1ncnc2c1ncn2Cc1c(F)cccc1Cl` showed an ED50 (Rattus norvegicus [2]) of 5 mg/kg and an ED50 (Rattus norvegicus [3]) of 10 mg/kg.
Compound `CNc1ncnc2c1ncn2Cc1ccccc1C` has an ED50 (Rattus norvegicus [2]) of 10 mg/kg and an ED50 (Rattus norvegicus [3]) of 25 mg/kg.
`CNc1ncnc2c1ncn2Cc1ccccc1` gave an ED50 (Rattus norvegicus [2]) of 5 mg/kg and an ED50 (Rattus norvegicus [3]) of 12 mg/kg.
With `CNc1ncnc2c1ncn2Cc1cccc(F)c1` the ED50 (Rattus norvegicus [2]) was 7 mg/kg.
`CNc1ncnc2c1ncn2Cc1ccc(F)cc1F` gave an ED50 (Rattus norvegicus [2]) of 20 mg/kg.
With `Nc1ncnc2c1ncn2Cc1ccccc1F` the ED50 (Rattus norvegicus [2]) was 4.5 mg/kg and the ED50 (Rattus norvegicus [3]) was 12 mg/kg.
`CNc1ncnc2c1ncn2Cc1cccc(O)c1` showed an inhibition in vivo at 25 mg/kg (Rattus norvegicus [1]) of 0%.
In the case of `Fc1ccccc1Cn1cnc2c(N3CCCC3)ncnc21`, the ED50 (Rattus norvegicus [2]) is reported as 12.5 mg/kg and the ED50 (Rattus norvegicus [3]) is reported as 35 mg/kg.
With `CNc1ncnc2c1ncn2Cc1cccc(F)c1F` the ED50 (Rattus norvegicus [2]) was 18 mg/kg and the ED50 (Rattus norvegicus [3]) was over 50 mg/kg.
Work on `Fc1ccccc1Cn1cnc2c(N3CCC3)ncnc21` yielded an ED50 (Rattus norvegicus [2]) of over 50 mg/kg.
`CN(C)c1ncnc2c1ncn2Cc1ccccc1` was tested, and the ED50 (Rattus norvegicus [2]) was 6 mg/kg and the ED50 (Rattus norvegicus [3]) was 12 mg/kg.
With `CNc1ncnc2c1ncn2Cc1ccccc1Cl` the ED50 (Rattus norvegicus [2]) was 6.2 mg/kg and the ED50 (Rattus norvegicus [3]) was 12.5 mg/kg.
`CNc1ncnc2c1ncn2Cc1ccc(F)cc1` gave an inhibition in vivo at 25 mg/kg (Rattus norvegicus [1]) of 33%.
`CNc1ncnc2c1ncn2Cc1ccc([N+](=O)[O-])cc1` gave an inhibition in vivo at 25 mg/kg (Rattus norvegicus [1]) of 0%.
`CN(C=O)c1ncnc2c1ncn2Cc1ccccc1F` showed an ED50 (Rattus norvegicus [2]) of 11 mg/kg and an ED50 (Rattus norvegicus [3]) of 25 mg/kg.
`O=C1NC(=O)C(c2ccccc2)(c2ccccc2)N1` [PHENYTOIN] showed an ED50 (Rattus norvegicus [2]) of 9.6 mg/kg.
